Laboratory results as given in PMC2788160 (Nutrition Research and Practice, 2009).

Key:
[1] = system: Caco-2 cell monolayer; assay: Apical-to-basolateral uptake in Caco-2 differentiated monolayer; type: in vitro ADME, human; settings: for Absorption percent: Caco-2 cells over 1 hour; for Conc. of aloin in basolateral side / Conc. of aloe-emodin in basolateral side: 1 hr, 37℃
In short: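 Caco-2 (passages 26-48; high-glucose DMEM, 10% FBS, 1% nonessential amino acids) on Transwell inserts at 5×10^4 cells/cm2, 18-24 days; TEER >550 Ω·cm2. Apical compound at 5, 10, 50 µM final (DMSO, diluted in HBSS, pH 6.0); basolateral HBSS pH 7.4; 1 hr, 37℃. C18 HPLC with/without sulfatase H-5 (45 min, 37℃) gives parent and conjugates; % absorption = basolateral×100/apical concentration.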

[2] = system: everted gut sac (rat small intestine); assay: Everted gut sac model uptake into serosal side; type: in vitro ADME; settings: 10 µM, 1 hr; Fig. 2
In short: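 Rats fasted overnight; small intestine flushed with 0.9% NaCl, everted in warm oxygenated TC 199 medium, filled, cut into ~2.5 cm sacs from upper/mid-jejunum (12-15 per experiment). Sacs incubated 1 hr, 37℃ in 6 ml oxygenated medium with 10 µM compound; serosal fluid collected, volume from sac weights. HPLC with/without sulfatase (difference = conjugates); uptake per mg tissue protein (modified Lowry, BSA standard).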

Molecule CC(=O)Cc1cc(=O)c2c(C)cc(O)c([C@@H]3O[C@H](CO)[C@@H](O)[C@H](O)[C@H]3O)c2o1 [aloesin] has an Absorption percent ([1]; 5 μM) of 7.61%, an Absorption percent ([1]; 10 μM) of 13.64% and an Absorption percent ([1]; 50 μM) of 8.14%. The “% absorption in everted gut sac compared to Caco-2 monolayer” value [2] was “more aloesin were shown to be absorbed in the gut sac compared to the Caco-2 monolayer”.
In the case of O=C1c2c(O)cccc2C([C@@H]2O[C@H](CO)[C@@H](O)[C@H](O)[C@H]2O)c2cc(CO)cc(O)c21 (stereo partly shown) [aloin], the “Conc. of aloin in basolateral side” value ([1]; 5 μM apical treatment) was 0.11 nmol/cm^2 culture area, the “Conc. of aloin in basolateral side” value ([1]; 10 μM apical treatment) was 0.42 nmol/cm^2 culture area and the “Conc. of aloin in basolateral side” value ([1]; 50 μM apical treatment) was 1.99 nmol/cm^2 culture area.
O=C1c2cccc(O)c2C(=O)c2c(O)cc(CO)cc21 [aloe-emodin] was tested, and the “Conc. of aloe-emodin in basolateral side” value ([1]; 5 μM apical treatment) was 0.13 nmol/cm^2 culture area, the “Conc. of aloe-emodin in basolateral side” value ([1]; 10 μM apical treatment) was 0.86 nmol/cm^2 culture area and the “Conc. of aloe-emodin in basolateral side” value ([1]; 50 μM apical treatment) was 2.51 nmol/cm^2 culture area.
